Measurements as given in ChEMBL document CHEMBL3228043, “Alkylating nucleosides. 2. Synthesis and cytostatic activity of bromomethylpyrazole and pyrazole nitrogen mustard nucleosides” (1979).
In brackets after ≈: the same amount, converted by molar mass.

System: HeLa
Experiment: Cytostatic activity against human HeLa cells after 72 hrs by FCR-based colorimetric method
Assay type: functional
Details: read-out: ED50 (the source's name)
How it was run: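 HeLa cells seeded at 10⁵ cells/mL in Minimal Eagle's medium with 10% fetal calf serum in Leighton tubes at 37 °C; after 2-3 h attachment, compound added as suspension in sterile saline with 0.05% (v/v) Tween 80 (10% of final volume). Incubated 72 h at 37 °C; growth estimated from cell protein by Oyama-Eagle colorimetric method; 6-mercaptopurine positive control.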

EC50	Compound
6 µg/mL (≈ 10.7 µM)	CCOC(=O)c1cc(CBr)n([C@@H]2O[C@H](COC(C)=O)[C@@H](OC(C)=O)[C@H](OC(C)=O)[C@H]2OC(C)=O)n1
2 µg/mL (≈ 4.33 µM)	CC(=O)OC[C@H]1O[C@@H](n2nc(CBr)cc2C(N)=O)[C@H](OC(C)=O)[C@@H]1OC(C)=O
5 µg/mL (≈ 8.88 µM)	CCOC(=O)c1cc(CBr)nn1[C@@H]1O[C@H](COC(C)=O)[C@@H](OC(C)=O)[C@H](OC(C)=O)[C@H]1OC(C)=O
2.5 µg/mL (≈ 5.09 µM)	CCOC(=O)c1cc(CBr)nn1[C@@H]1O[C@H](COC(C)=O)[C@@H](OC(C)=O)[C@H]1OC(C)=O
5 µg/mL (≈ 8.88 µM)	CCOC(=O)c1cc(CBr)nn1[C@H]1O[C@H](COC(C)=O)[C@@H](OC(C)=O)[C@H](OC(C)=O)[C@H]1OC(C)=O
2 µg/mL (≈ 4.07 µM)	CCOC(=O)c1cc(CBr)nn1[C@@H]1OC[C@@H](OC(C)=O)[C@@H](OC(C)=O)[C@H]1OC(C)=O
3 µg/mL (≈ 6.49 µM)	CC(=O)O[C@@H]1[C@H](OC(C)=O)[C@H](OC(C)=O)CO[C@H]1n1nc(CBr)cc1C(N)=O
2 µg/mL (≈ 4.33 µM)	CC(=O)OC[C@H]1O[C@@H](n2nc(C(N)=O)cc2CBr)[C@H](OC(C)=O)[C@@H]1OC(C)=O
4 µg/mL (≈ 7.49 µM)	CC(=O)OC[C@H]1O[C@@H](n2nc(CBr)cc2C(N)=O)[C@H](OC(C)=O)[C@@H](OC(C)=O)[C@@H]1OC(C)=O
> 100 µg/mL	Br.NCc1cc(C(N)=O)n([C@@H]2OC[C@@H](O)[C@@H](O)[C@H]2O)n1

Continued, compound first:

Compound	EC50
CCOC(=O)c1cc(CN(CCCl)CCCl)nn1[C@@H]1O[C@H](COC(C)=O)[C@@H](OC(C)=O)[C@H](OC(C)=O)[C@H]1OC(C)=O	> 100 µg/mL
CCOC(=O)c1cc(CN(CCCl)CCCl)nn1[C@@H]1O[C@H](COC(C)=O)[C@@H](OC(C)=O)[C@H]1OC(C)=O	> 100 µg/mL
CC(=O)O[C@@H]1[C@H](OC(C)=O)[C@H](OC(C)=O)CO[C@H]1n1nc(CN(CCCl)CCCl)cc1C(N)=O	50 µg/mL (≈ 95.5 µM)
CC(=O)OC[C@H]1O[C@@H](n2nc(CN(CCCl)CCCl)cc2C(N)=O)[C@H](OC(C)=O)[C@@H]1OC(C)=O	35 µg/mL (≈ 66.9 µM)
CCOC(=O)c1cc(CN(CCCl)CCCl)nn1[C@@H]1OC[C@@H](OC(C)=O)[C@@H](OC(C)=O)[C@H]1OC(C)=O	> 100 µg/mL
Br.NCc1cc(C(N)=O)n([C@@H]2O[C@H](CO)[C@@H](O)[C@H](O)[C@H]2O)n1	> 100 µg/mL
Sc1ncnc2nc[nH]c12 [MERCAPTOPURINE ANHYDROUS]	0.1 µg/mL (≈ 0.657 µM)
CC(=O)OC[C@H]1O[C@@H](n2nc(CN(CCCl)CCCl)cc2C(N)=O)[C@H](OC(C)=O)[C@@H](OC(C)=O)[C@@H]1OC(C)=O	> 100 µg/mL
Br.NCc1cc(C(N)=O)n([C@@H]2O[C@H](CO)[C@@H](O)[C@H]2O)n1	> 100 µg/mL
